Measured values taken from the RNAGym collection of RNA variant scans (doi:10.1126/science.aae0568).
Fewer inactive variants are shown than the library holds.

B1: tRNA (parent)
chain: GUUCCGUUGGCGUAAUGGUAACGCGUCUCCCUCCUAAGGAGAAGACUGCGGGUUCGAGUCCCGUACGGAACG

Variants of: B1
Assay: yeast fitness relative to wild type (ratio to wild type); higher = fitter; tRNA-Arg(CCU), competitive growth, 37 C, YPD
In short: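 The tRNA-Arg(CCU) gene variants were made by chemical synthesis with a 3% per-site mutation rate at 69 sites and inserted at the native genomic locus of Saccharomyces cerevisiae. After pooling, the strains were competed in YPD at 37°C for 24 hours in six parallel replicates. Gene amplicons from the start population and each end population were read by 100-nucleotide paired-end sequencing, and Darwinian fitness relative to wild type was taken from genotype frequency changes. Genotypes needed ≥ 100 starting reads, and estimates < 0.5 were set to 0.5.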

Row | Variant | yeast fitness
1 | U2C G67A | 0.911
2 | U2C C11U G12A A15G U54C C66U G68C A69U | ≤ 0.5
3 | U2C C22A | 0.927
4 | U2C G10C G41A G50C | 0.585
5 | U2C C22G A36G | 0.651
6 | U2C G50A G68C | 0.556
7 | U2C G9A U16C | 0.602
8 | U2C C11U C22U A57U | ≤ 0.5
9 | U2C G63C G68C | 0.572
10 | U2C C27A C31G | 0.557
11 | U2C C5G C46U A70G | 0.994
12 | U2C G12A A15G | ≤ 0.5
13 | U2C G10C C31U A43G | 0.525
14 | U2C C24G A37G G58A G67A | ≤ 0.5
15 | U2C C24G C34U C49A | ≤ 0.5
16 | U2C C33G C34U C49U | ≤ 0.5
17 | U2C C24G C30U C62U | ≤ 0.5
18 | U2C G18C G25C C30A G63C | ≤ 0.5
19 | U2C G9C U28C G50C A57C A69U | ≤ 0.5
20 | U2C G23A C33G U35G C60U C62G | ≤ 0.5
21 | U2C C11U A21C U26C A57U | ≤ 0.5
22 | U2C C27G C31G A69U | ≤ 0.5
23 | U2C G17C G23A C49G | ≤ 0.5
24 | U2C C11G C46A A57U | ≤ 0.5

Row | Variant | yeast fitness
25 | U2C U7A C31A C66G | ≤ 0.5
26 | U2C C30U C31G G50U | ≤ 0.5
27 | U2C G17A A37C A65G | 0.539
28 | U2C A37G C55G U64A | ≤ 0.5
29 | U2C G50A | 0.878
30 | U2C A37C | 0.81
31 | U2C A37U | 0.826
32 | U2C A37G | 0.67
33 | U2C G10A C30U | 0.629
34 | U2C A20U G25A C27G G67A | ≤ 0.5
35 | U2C C11G C46A A70C | ≤ 0.5
36 | U2C G12C C34A A40C | ≤ 0.5
37 | U2C G10C C24A C31U A36C G48A | ≤ 0.5
38 | U2C U8A G17C G38A | ≤ 0.5
39 | U2C C4U C34A A65C C66G | 0.583
40 | U2C A69U | 0.96
41 | U2C A69C | 0.872
42 | U2C C22G C31U C60U C61U | 0.527
43 | U2C C24U C29U C30A A69U | ≤ 0.5
44 | U2C C5G C30G G44A | ≤ 0.5
45 | U2C C31G U35A G63A | ≤ 0.5
46 | U2C C5A C46U | 0.591
47 | U2C A42C U54A G67C A69U | ≤ 0.5
48 | U2C A20U C61A G67A | ≤ 0.5

Row | Variant | yeast fitness
49 | U2C C5U C11G U19A C30U G58A | ≤ 0.5
50 | U2C G25A | 0.943
51 | U2C G25C | 0.953
52 | U2C C31U A57U | 0.535
53 | U2C G12A | 0.993
54 | U2C A70U | 1.06
55 | U2C C5G G9A A15U | 0.539
56 | U2C G67A A70U | 0.67
57 | U2C C11A C31U C33U A42C | 0.527
58 | U2C C34G A45C A57C | ≤ 0.5
59 | U2C C4U C34U C55U G68C | ≤ 0.5
60 | U2C U3C C34U C62G G63A | ≤ 0.5
61 | U2C G10C G51A C60U G67A | ≤ 0.5
62 | U2C C5G G9A A15U A69U | ≤ 0.5
63 | U2C C31G G58A C61G U64G A69C | ≤ 0.5
64 | U2C U8A G17C G38A G56C C61A | ≤ 0.5
65 | U2C A45C C49U | 0.698
66 | U2C A21U U32A A40C G56C | ≤ 0.5
67 | U2C A37U G48A C61U | ≤ 0.5
68 | U2C C27A G41A C49A U53C U54C | ≤ 0.5
69 | U2C A40G U59C | 0.587
70 | U2C A45C | 1.01
71 | U2C A45G | 0.883
72 | U2C G39A | 0.884

Row | Variant | yeast fitness
73 | U2C C30U | 0.967
74 | U2C C30A | 0.89
75 | U2C A36G C61G U64C | ≤ 0.5
76 | U2C C27A G41A C49A U53C U54C U64C | ≤ 0.5
77 | U2C C31G U35A A69U | ≤ 0.5
78 | U2C C11U A65C | 0.583
79 | U2C A42C C66U | 0.574
80 | U2C A21C C30A C62U A70U | ≤ 0.5
81 | U2C C49A C62U | ≤ 0.5
82 | U2C C27G U28A A43U | 0.629
83 | U2C G38A U47A C55G C61U | ≤ 0.5
84 | U2C C24U C31U C46A U59A C61A | ≤ 0.5
85 | U2C A21G C33G U35C U59A A69U | ≤ 0.5
86 | U2C A37U G52A | ≤ 0.5
87 | U2C U3C C34U A65G | ≤ 0.5
88 | U2C A40C C66U | 0.524
89 | U2C G23C C29A C49G A57U | ≤ 0.5
90 | U2C C11A U32C | ≤ 0.5
91 | U2C U3C C34U A40U C55U A65G | ≤ 0.5
92 | U2C A40C | 0.851
93 | U2C A21G G68A | 0.864
94 | U2C A40G C61A | ≤ 0.5
95 | U2C C49G A65G | 0.594
96 | U2C G18A C24A U28A U32C | ≤ 0.5

Row | Variant | yeast fitness
97 | U2C A65U G67A | 0.698
98 | U2C G23C C33A G50C G58C A70G | ≤ 0.5
99 | U2C C62U G68C A69G | ≤ 0.5
100 | U2C G51A A69U | ≤ 0.5
101 | U2C G18A C24U A42G G68A | ≤ 0.5
102 | U2C C49U C62U | 0.521
103 | U2C U3A U26C U53C | ≤ 0.5
104 | U2C G12A A36U | ≤ 0.5
105 | U2C C11U A21C U26C C34A A45U C46A G50A U54C C55G | ≤ 0.5
106 | U2C C24G U53G A57G | ≤ 0.5
107 | U2C A40U G58C | 0.705
108 | U2C U7C G23A | 0.592
109 | U2C A21C A42U U54A | ≤ 0.5
110 | U2C A45G G68A | ≤ 0.5
111 | U2C G18C C30U C61G | ≤ 0.5
112 | U2C C5A C24A U64G | ≤ 0.5
113 | U2C C31G C62A | 0.532
114 | U2C C24U G44C A69U | ≤ 0.5
115 | U2C U8A A36U | ≤ 0.5
116 | U2C A57C A69U | 0.578
117 | U2C G48A G63C | 0.953
118 | U2C G18C C30U A57C U64C | ≤ 0.5
119 | U2C A42G C61G | ≤ 0.5
120 | U2C U3G G10A A69C | ≤ 0.5

Row | Variant | yeast fitness
121 | U2C A45U C46G G58C U59C A65G C66G | 0.628
122 | U2C G6A A20U C30U A36U C62U | ≤ 0.5
123 | U2C C27G A43U A45U A69U | ≤ 0.5
124 | U2C U8C | 0.965
125 | U2C A21G A36G G38C | ≤ 0.5
126 | U2C C4U C34U | 0.719
127 | U2C C11G C27U C46G | 0.606
128 | U2C G18C | 0.723
129 | U2C G18A | 0.806
130 | U2C C5G C46U U54G A65C | ≤ 0.5
131 | U2C G12A A15G C66U | 0.577
132 | U2C C4U C27U A45C G48A G56C | ≤ 0.5
133 | U2C A43G C49A A57U | ≤ 0.5
134 | U2C A21U U35A G41C U47A G67C | ≤ 0.5
135 | U2C G23A C31G G58A | ≤ 0.5
136 | U2C G10A | 0.803
137 | U2C G17C G23C G25C U35A A42U A70G | ≤ 0.5
138 | U2C C29U C34U A57C U64C | ≤ 0.5
139 | U2C C11G U19G | ≤ 0.5
140 | U2C A21U A40C G56C | 0.66
141 | U2C G48A G67A | 0.633
142 | U2C A21G A65U | 0.665
143 | U2C G25C A70G | 0.978
144 | U2C C46G | 0.98

Row | Variant | yeast fitness
145 | U2C C24G A42U | ≤ 0.5
146 | U2C C24U C60A | ≤ 0.5
147 | U2C G58A C62G | 0.597
148 | U2C G18C C55G C61G | 0.541
149 | U2C C22A C29A G51C | 0.596
150 | U2C C11G C24A C55A | 0.786
151 | U2C C61G U64C | ≤ 0.5
152 | U2C C11A A40C | 0.553
153 | U2C C4G C22U C30A | ≤ 0.5
154 | U2C C4A C11U C60A C62U | ≤ 0.5
155 | U2C C30U C33U G63C | ≤ 0.5
156 | U2C C5U A15U | 0.568
157 | U2C G9A A20G | 1.07
158 | U2C C22G U53C | 0.504
159 | U2C C24G C46U A70U | 0.537
160 | U2C G23C C27G A45G G52A C66A | 0.534
161 | U2C C27A A40G C61G | ≤ 0.5
162 | U2C C29A A43G | 0.603
163 | U2C G23C | 0.651
164 | U2C C27U G41A | 1.06
165 | U2C C4G | 0.965
166 | U2C C4A | 0.877
167 | U2C C4U A42G | 0.512
